# Hits are enriched below; roughly 2.7% of the tested compounds scored in any of these assays.
# RBBP9 inhibitor: blocks human serine hydrolase RBBP9. recombinant RBBP9, FP-Rh probe fluorescence polarization. inhibition, % at 7.94 µM. 220,000 compounds, 0.2% hits;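 active means inhibition above the campaign mean of all tested compounds plus 3 SD, cut at about 14% in these data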;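 further: plate controls were DMSO wells with RBBP9 for no effect and wells lacking RBBP9 protein for full effect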
# Target sequence (O75884 whole entry, looked up): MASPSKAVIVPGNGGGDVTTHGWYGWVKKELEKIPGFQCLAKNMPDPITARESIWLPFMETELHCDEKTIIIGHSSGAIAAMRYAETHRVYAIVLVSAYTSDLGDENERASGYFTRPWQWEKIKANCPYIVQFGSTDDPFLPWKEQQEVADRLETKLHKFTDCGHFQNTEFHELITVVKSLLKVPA
#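 Measured by – fluorescence polarization · Test system – RBBP9 protein · Input – 2.5 µM RBBP9 dispensing solution, before mixing · Measure – percent inhibition from mP, scaled between DMSO and no-protein wells · Benchmarks – DMSO-treated enzyme wells and wells lacking RBBP9 · Times – preincubation 30 min plus labeling 45 min at 25 °C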
# PAFAH1B2 FP inh: PAFAH1B2 (human) inhibition; 340,000 compounds, 1.2% hits; recombinant PAFAH1B2, FP-rhodamine activity probe, fluorescence polarization; inhibition, % at 3.39 µM;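 active means inhibition above the mean of all tested compounds plus 3 SD, cut at about 24% in these data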;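 further: 0% = enzyme with DMSO and 100% = wells lacking PAFAH1B2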
# pPAFAH FP inh: pPAFAH (human) enzyme inhibition | inhibition, % at 3.39 µM | 330,000 compounds, 1.5% hits | AID 463082 | recombinant pPAFAH, FP-rhodamine probe fluorescence polarization;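 active means inhibition above the mean inhibition across the screen plus 3 SD, cut at about 25% in these data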;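 further: inhibitors block binding of the rhodamine activity-based probe so polarization drops; 0% = enzyme with DMSO and 100% = wells lacking pPAFAH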
# Target sequence (Q13093 whole entry, looked up): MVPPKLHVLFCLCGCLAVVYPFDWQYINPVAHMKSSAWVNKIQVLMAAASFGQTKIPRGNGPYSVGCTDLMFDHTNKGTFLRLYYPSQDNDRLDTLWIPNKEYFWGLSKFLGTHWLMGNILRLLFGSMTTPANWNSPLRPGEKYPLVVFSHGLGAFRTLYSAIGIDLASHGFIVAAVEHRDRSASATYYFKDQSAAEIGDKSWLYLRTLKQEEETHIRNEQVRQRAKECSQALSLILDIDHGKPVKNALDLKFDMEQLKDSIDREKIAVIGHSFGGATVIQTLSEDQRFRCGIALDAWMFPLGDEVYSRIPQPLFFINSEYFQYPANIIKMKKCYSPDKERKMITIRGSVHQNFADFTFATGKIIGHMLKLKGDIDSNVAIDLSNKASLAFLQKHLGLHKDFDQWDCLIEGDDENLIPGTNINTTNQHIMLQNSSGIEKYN
# PAFAH2 inh: inhibitors of human PAFAH2. inhibition, % at 3.39 µM. AID 492956. Q99487. 340,000 compounds, 0.99% hits. recombinant PAFAH2, FP-rhodamine activity probe, fluorescence polarization;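 active means inhibition above the mean over all tested compounds plus 3 SD, cut at about 30% in these data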;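 further: inhibitors block probe labeling of enzyme so polarization drops; 0% = enzyme with DMSO and 100% = wells lacking PAFAH2 protein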
# PAFAH1B3 inh: blocks human PAF acetylhydrolase 1B catalytic subunit 3; 340,000 compounds, 0.28% hits; recombinant PAFAH1B3, FP-rhodamine probe, fluorescence polarization; inhibition, % at 3.39 µM; Q15102;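 active means inhibition above the screen-wide average of all tested compounds plus 3 SD, cut at about 25% in these data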;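 further: 0% = enzyme with DMSO only and 100% = wells lacking PAFAH1B3 protein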
# Numbers without * were called inactive; · = not tested or not shown.
SMILES,RBBP9 inhibitor,PAFAH1B2 FP inh,pPAFAH FP inh,PAFAH2 inh,PAFAH1B3 inh
COc1cc(/C=C2\SC(=O)N(CC(=O)Nc3cccc(C)c3)C2=O)cc([N+](=O)[O-])c1O,-4,·,·,·,·
O=C(NCc1ccc2c(c1)OCO2)c1nnc(Cc2ccc(Cl)cc2)o1,1,-4,29*,2,2
Cc1c(NC(=O)CCSCCc2ccccn2)cccc1[N+](=O)[O-],-9,5,-4,4,4
COC(CN(C)C(=O)C1CCC(CNS(=O)(=O)c2ccccc2)CC1)OC (stereo unspecified),·,5,8,1,3
CCN(c1ccc(OCC(=O)OCC(=O)Nc2ccc(F)c(F)c2F)cc1)S(=O)(=O)c1ccccc1,-4,40*,2,4,5
CCN(CC)c1ccc(/C=C2/C(=O)c3ccc(C(=O)O)cc3C2=O)cc1,2,-8,28*,18,-7
O=C(N/C(=C\c1ccccc1)C(=O)N1CCN(CCO)CC1)c1ccccc1,-2,-2,7,-3,3
CN(NC(=O)COc1ccccc1)C1=NS(=O)(=O)c2ccccc21,3,4,3,6,7
COc1ccc(S(=O)(=O)N2CCCC(C(F)(F)F)C2)cc1 (stereo unspecified),0,13,1,4,10
CN1CSC2=C(C#N)C(c3cccc(OCc4ccccc4)c3)CC(=O)N2C1 (stereo unspecified),-7,7,16,32*,7
O=C(CCN1CCCCCC1)c1ccccc1,18*,5,2,1,8
O=C(CCCN1C(=O)/C(=C/c2ccccc2Cl)SC1=S)NNC(=O)c1ccccc1,-1,0,32*,4,-1
COc1cccc(C2CC(=O)Nc3cc4c(cc32)CCC4)c1 (stereo unspecified),-7,0,32*,-1,4
COc1ccc(NS(=O)(=O)c2cccc(C(=O)NNC(=O)c3cccn3C)c2)cc1,·,5,34*,1,6
Cc1cc(C(C)(C)C)cc(S(=O)(=O)Nc2ccc(O)c(C(=O)O)c2)c1C,-6,47*,4,-4,-3
O=C1N[C@@H](Cc2c[nH]c3ccccc23)COC(=O)[C@H](Cc2ccc(F)cc2)C/C=C\C[C@H]1CC(=O)N(CCO)Cc1ccccc1,·,10,2,3,6
O=C(Nc1nnc(-c2cccs2)o1)c1cc(-c2ccccc2)nc2ccccc12,-9,-2,0,-1,7
O=C(CC1CC2CCC1C2)Nc1nc(-c2ccccn2)cs1 (stereo unspecified),-4,55*,5,6,2
Cc1cccc(N2C(=O)C3CC3C2=O)c1 (stereo unspecified),0,-1,4,13,7
Cc1ccc(N2C(=O)c3ccccc3C2C(=O)c2cc(C)ccc2O)cc1 (stereo unspecified),-2,-3,13,-5,-8
CC(NC(=O)C12CC3CC(C)(CC(C)(C3)C1)C2)c1ccncc1 (stereo unspecified),·,25*,7,11,9
COc1cc(Br)c(C(=O)c2nccc3cc(OC)c(OC)cc23)cc1OC,·,20,14,40*,67*
CSc1ccc(CN2CCN(C3CCCC3)C(CCO)C2)cc1 (stereo unspecified),4,-2,-3,-2,6
N#CC1=C(S)N(c2ccccc2)C(c2ccc(-c3cccc(Cl)c3)o2)NC1=O (stereo unspecified),-6,5,28*,7,-2
CCCCCC#CCC#CCC#CCC#CCCCC(=O)O,-10,·,61*,·,·
SMILES,RBBP9 inhibitor,PAFAH1B2 FP inh,pPAFAH FP inh,PAFAH2 inh,PAFAH1B3 inh
CCCN1CCc2nc(SCC(=O)Nc3ccc(C)c(Cl)c3)[nH]c(=O)c2C1,·,3,3,3,0
COC(=O)[C@@]1(C)[C@H]2C(=O)N(C)C(=O)[C@H]2[C@H]2CN=C(SCc3ccc(Cl)cc3)N21,·,29*,4,-2,1
CCOC(=O)C1=CN(Cc2cccc(Br)c2)S(=O)(=O)NC1C (stereo unspecified),·,7,13,-2,8
CC(=O)N1CCN(c2ccc(NCc3ccc(C)cc3)cc2)CC1,-1,7,18,7,0
CSc1ccc(/C=C/C(=O)OCC(=O)N2CCN(c3ccccc3)CC2)cc1,·,0,·,3,-2
N#CCCN(C(=O)Nc1ccccc1)C1CCCCC1,·,4,·,3,9
COc1ccc(Oc2nnc(-c3ccc(C)cc3)c3ccccc23)cc1,-8,-4,-1,1,3
CC(NC(=O)c1cccc(S(=O)(=O)N2CCCCCC2)c1)c1ccccc1 (stereo unspecified),·,25*,5,5,-3
CCNC(=O)C(=O)NCCc1ccc(Cl)cc1,-6,25*,5,-3,4
COc1ccc(C2Nc3ccccc3C(=O)N2NS(C)(=O)=O)cc1 (stereo unspecified),-5,-2,3,3,8
Cc1cc(C)cc(CC2CC(=O)N(c3cc(C)ccc3C)C2=O)c1 (stereo unspecified),·,1,·,4,10
CCN(C(=O)c1c(C)noc1C)c1c(N)n(Cc2ccccc2)c(=O)[nH]c1=O,·,0,0,6,8
Cc1ccc(OCCSCc2nc3ccccc3[nH]2)cc1,0,11,5,-3,-3
O=c1[nH]c(C2CCN(S(=O)(=O)c3ccccc3F)CC2)nc2c1nnn2Cc1ccc(OC(F)(F)F)cc1,·,26*,1,-6,0
COC(=O)c1ccsc1NS(=O)(=O)c1ccccc1,·,5,28*,0,5
Cc1ccc(Oc2ccc(OCC(=O)OC3CCS(=O)(=O)C3)cc2)cc1 (stereo unspecified),-1,·,31*,·,·
CCN1C(=O)/C(=C\c2cccn2-c2ccc([N+](=O)[O-])cc2)N(CC)C1=S,5,6,3,-2,3
Cc1cccc(N2CC(C(=O)Nc3nnc(SCc4ccccn4)s3)CC2=O)c1 (stereo unspecified),·,5,27*,9,11
COc1cccc(/C=C/C(=O)OCC(=O)NCc2ccco2)c1,-3,0,11,29,-2
O=C(O)c1ccc(N=Nc2c(O)[nH]c3ccc(Br)cc23)cc1,·,33*,4,0,16
COC(=O)c1cccc(NS(=O)(=O)c2cccs2)c1C,-2,5,6,-1,11
CC(C)Oc1cccc(C(=O)C2CCCN(C(=O)CCn3cnnn3)C2)c1 (stereo unspecified),-6,-1,-3,-1,1
CCOc1cc(/C=C2\C(=O)N(c3cccc(C(=O)O)c3)N=C2C(F)(F)F)ccc1OCC(=O)Nc1ccccc1OC,·,·,37*,·,·
O=C(COC(=O)c1cc[n+]([O-])cc1)Nc1cccc(F)c1,·,0,2,0,10
O=C1OC(c2ccco2)=N/C1=C\c1ccc(-c2cccc(C(F)(F)F)c2)o1,1,1,27*,10,3
CCn1c(SCC(=O)Nc2oc(-c3ccccc3)c(-c3ccccc3)c2C#N)nnc1-c1ccco1,-4,25*,21,11,9

# Assay outcomes (PubChem)
